Key:
hERG = hERG (Homo sapiens, UniProt Q12809); assay: Patch-clamp electrophysiology of hERG blockade in HEK 293 cells; assay type: cell-based; conditions: for IC50: read-out: IC50 at hERG, patch-clamp, whole cell tail currents
Procedure, shortened: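 Whole-cell patch clamp of hERG (described as mutants) expressed in HEK 293 cells. Pipette: 10 mM KCl, 110 mM K-aspartate, 5 mM MgCl2, 5 mM Na2ATP, 10 mM EGTA, 5 mM HEPES, 1 mM CaCl2, pH 7.2. Holding at −80 mV, 1-s step to +50 mV, tail current read at −100 mV. Test compound freshly dissolved in Tyrode, used within two hours.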

rDAT = rDAT (Rattus norvegicus, UniProt P23977); assay: Radioligand binding assay of rDAT with [3H]WIN35,428 in rat striatal membranes
Chain of rDAT (P23977 whole entry): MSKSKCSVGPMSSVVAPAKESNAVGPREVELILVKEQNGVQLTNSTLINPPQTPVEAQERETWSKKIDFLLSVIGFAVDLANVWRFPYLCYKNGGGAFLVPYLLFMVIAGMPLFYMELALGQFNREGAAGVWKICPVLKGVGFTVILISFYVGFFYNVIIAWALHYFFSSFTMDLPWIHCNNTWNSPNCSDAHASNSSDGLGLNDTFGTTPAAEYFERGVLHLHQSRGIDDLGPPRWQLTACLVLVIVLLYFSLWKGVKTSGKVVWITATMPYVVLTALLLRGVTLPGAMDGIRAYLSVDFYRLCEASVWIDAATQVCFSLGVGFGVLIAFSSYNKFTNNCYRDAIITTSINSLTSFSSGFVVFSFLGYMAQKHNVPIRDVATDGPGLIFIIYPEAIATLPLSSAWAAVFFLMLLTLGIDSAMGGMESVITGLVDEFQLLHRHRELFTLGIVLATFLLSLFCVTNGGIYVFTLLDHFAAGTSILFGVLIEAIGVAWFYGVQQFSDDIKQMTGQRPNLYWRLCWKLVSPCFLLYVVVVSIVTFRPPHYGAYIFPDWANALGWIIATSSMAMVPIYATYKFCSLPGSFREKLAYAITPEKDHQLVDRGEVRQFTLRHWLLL

Chain of hERG (Q12809 whole entry): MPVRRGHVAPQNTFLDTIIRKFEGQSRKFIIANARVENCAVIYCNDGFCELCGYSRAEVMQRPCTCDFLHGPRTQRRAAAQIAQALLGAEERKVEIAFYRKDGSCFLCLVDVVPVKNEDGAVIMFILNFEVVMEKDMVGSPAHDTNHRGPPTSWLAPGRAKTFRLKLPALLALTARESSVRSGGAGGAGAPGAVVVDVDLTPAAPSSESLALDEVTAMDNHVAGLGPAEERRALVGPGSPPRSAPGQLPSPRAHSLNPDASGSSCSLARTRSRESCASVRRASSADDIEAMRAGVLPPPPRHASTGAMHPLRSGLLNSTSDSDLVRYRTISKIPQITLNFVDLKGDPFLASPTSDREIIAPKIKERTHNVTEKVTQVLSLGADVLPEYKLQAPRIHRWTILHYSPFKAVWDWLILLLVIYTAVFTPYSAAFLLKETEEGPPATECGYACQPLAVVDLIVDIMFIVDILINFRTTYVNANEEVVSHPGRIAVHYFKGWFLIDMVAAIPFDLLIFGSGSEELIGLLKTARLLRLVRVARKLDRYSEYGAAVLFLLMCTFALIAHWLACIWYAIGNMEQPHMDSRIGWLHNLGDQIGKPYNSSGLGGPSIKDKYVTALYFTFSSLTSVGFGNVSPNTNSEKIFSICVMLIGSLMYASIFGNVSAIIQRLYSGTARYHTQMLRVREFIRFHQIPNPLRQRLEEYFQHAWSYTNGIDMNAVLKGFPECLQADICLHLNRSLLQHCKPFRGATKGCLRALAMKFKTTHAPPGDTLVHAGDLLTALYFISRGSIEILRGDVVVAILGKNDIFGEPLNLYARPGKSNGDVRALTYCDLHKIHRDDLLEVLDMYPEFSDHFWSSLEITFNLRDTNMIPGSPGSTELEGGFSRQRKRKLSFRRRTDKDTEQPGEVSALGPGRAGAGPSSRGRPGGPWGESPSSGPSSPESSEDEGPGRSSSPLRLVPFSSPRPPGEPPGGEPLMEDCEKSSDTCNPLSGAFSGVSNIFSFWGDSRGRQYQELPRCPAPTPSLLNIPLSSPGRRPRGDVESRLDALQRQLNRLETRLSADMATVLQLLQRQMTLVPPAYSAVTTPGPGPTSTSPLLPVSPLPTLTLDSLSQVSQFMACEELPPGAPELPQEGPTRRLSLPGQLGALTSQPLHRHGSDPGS

Which IC50 (hERG) does the source give for `Fc1ccc(C(SCCNCCCc2ccccc2)c2ccc(F)cc2)cc1` [JJC8-016] here?
The IC50 was 60 nM.

`[O-][S+](CCN1CCN(CC(O)Cc2ccccc2)CC1)C(c1ccc(F)cc1)c1ccc(F)cc1` (centres unmarked) [JJC8-088] was tested. Which “fold lower affinity than JJC8-016 at hERG” value (hERG; ratio of IC50 values, JJC8-088 versus JJC8-016) did it give?
The value was ~ 2 fold.

What about the IC50 (hERG) of the same molecule?
Its IC50 is 130 nM.

And the “fold higher affinity than JJC8-016 at DAT” value (rDAT; ratio of Ki values, JJC8-088 versus JJC8-016)?
The value was ~ 90 fold.

And the Ki (rDAT; read-out: Ki at DAT, [3H]WIN35,428 as the radioligand)?
Its Ki is 2.6 nM.

— article PMC9593962 (Journal of chemical information and modeling, 2021)
